Entries after “also recorded” stand apart in the source; their conditions may differ. Like-named read-outs stand apart in the source and are kept apart here. Primed or numbered codes have the meaning given here. Biotin′ = not defined here; Az8 = not defined here
Tests used:
[1] = system: AKT in fixed OVCAR3 cells; experiment: Immunocytochemistry; format: cell-based; details: permeabilized OVCAR3 cells, unstimulated vs EGF+insulin
Outline: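 OVCAR3 cells were left unstimulated or treated with EGF plus insulin, then fixed and permeabilized. They were stained with fluorescein-labelled test compound, and a fluorescein-conjugated anti-Akt monoclonal antibody served as benchmark. Akt localization was imaged by immunofluorescence microscopy.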

[2] = system: Akt-S473E; experiment: ELISA with immobilized Akt-S473E; format: binding
Outline: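 Akt1-S473E kinase domain, expressed in Hi5 insect cells, was immobilized on Ni-NTA plates. It was incubated with varying concentrations of biotinylated test peptide. Binding signal was normalized to the binding observed at saturation.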

[3] = system: Akt1-S473E-T308P; experiment: Akt1 kinase inhibition test of candidate anchor sequences; format: biochemical; details: Figure S6
Target sequence in this assay (P31749 150-480 S473E limits assumed): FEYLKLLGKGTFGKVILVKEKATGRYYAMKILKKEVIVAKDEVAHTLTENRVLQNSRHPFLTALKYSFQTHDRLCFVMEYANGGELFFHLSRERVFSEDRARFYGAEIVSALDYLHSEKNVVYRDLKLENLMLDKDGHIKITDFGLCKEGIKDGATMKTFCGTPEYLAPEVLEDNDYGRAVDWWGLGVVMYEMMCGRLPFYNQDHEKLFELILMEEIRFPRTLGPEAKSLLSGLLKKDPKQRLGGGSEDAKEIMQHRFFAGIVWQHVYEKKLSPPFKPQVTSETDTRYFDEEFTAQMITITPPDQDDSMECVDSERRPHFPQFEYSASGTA

[4] = system: Akt1-S473E-T308P; experiment: Competitive enzyme kinetic assays of Akt1 with triligand; format: biochemical
Outline: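 Akt1 kinase domain (S473E mimic, Hi5 insect-cell expressed, T308-phosphorylated form) assayed at varying peptide-substrate or ATP concentrations across varying test compound concentrations. KM and Vmax were fitted by nonlinear regression. Ki came from negative x-intercepts of Dixon plots (1/v vs [compound], varying ATP), and Ki' from intercepts of Cornish-Bowden plots ([peptide]/v vs [compound], varying peptide). Both are given as mean ± standard deviation.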

[5] = system: GSK3β; experiment: ELISA-based binding analysis over a range of kinase concentrations, GSK3β; details: Figure S18
[6] = system: Akt1; experiment: ELISA-based binding analysis over a range of kinase concentrations, Akt1; details: Figure S18
[7] = system: Akt1-S473E-T308P; details: read-out: KM (literature); ATP; ref 21 (Klein et. al.); cited from earlier work
[8] = biological target: Akt1 kinase domain with the S473E mutation (Akt1-S473E)

fluorescein-labeled triligand: fluorescein-labeled triligand employed as an ICC imaging agent (chain 1 VFYRLGY; chain 2 FWFLRG; chain 3 RHERI; N-terminal azido amino acid Az8 before V, joined through a 1,4-triazole to the Pra of the secondary peptide | N-terminal propargylglycine (Pra) before F, joined through a 1,4-triazole to Az8 of the an)
Akt localization in ICC (in words) [1]: localization of Akt at the plasma membrane after cell stimulation

Az8-VFYRLGY-CONH2 [anchor peptide]
affinity ([2]; anchor peptide, Akt, assay of this value not stated at the place): > 25 µM | inhibition of the Akt1 kinase ([3]; absence of the conjugated small molecule inhibitor (Ac7)): ~95% | inhibition of the Akt1 kinase ([3]; presence of the conjugated small molecule inhibitor (Ac7)): ~95%

triligand: tertiary peptide Ac-Az8-RHERI-CONH2 conjugated to the biligand to form a biotinylated branched triligand (chain 1 VFYRLGY; chain 2 FWFLRG; not fully specified; N-terminal azido amino acid Az8 before V, joined through a 1,4-triazole to the Pra of the secondary peptide; C-terminal biotin | N-terminal propargylglycine (Pra) before F, joined through a 1,4-triazo)
inhibitory potency (in words) [4]: low micromolar inhibitory potency | effect on KM ([4]; ATP is the varied substrate): no effect on KM | effect on enzyme Vmax ([4]; increasing triligand concentration, varied [ATP] or varied [peptide]): reduction in the enzyme Vmax for both substrates | effect on KM ([4]; peptide concentration is varied): KM decreases | inhibition mode ([4]; varied [ATP], variable [Triligand]): noncompetitive inhibition | inhibition mode ([4]; varied [ATP], variable [Triligand], listed as Triligand): Noncompetitive | inhibition mode ([4]; varied [Peptide], variable [Triligand]): uncompetitive inhibition | mode of inhibition / inhibitory mechanism, overall ([4]; with respect to ATP and peptide substrates): allosteric mode of inhibition; also recorded: triligand inhibition occurs in a noncompetitive fashion; also recorded: not competitive with respect to either the peptide or ATP binding site; also recorded: allosteric mechanism | decrease of affinity for GSK3β, biligand to triligand [5]: approximately 2 fold | affinity for Akt1 (in words) ([2]; comparison within anchor/biligand/triligand series): only marginally improved over the biligand; also recorded: only a modest affinity improvement | change of affinity for Akt1, biligand to triligand [6]: increases modestly

Nc1ncnc2c1ncn2[C@@H]1O[C@H](COP(=O)(O)OP(=O)(O)OP(=O)(O)O)[C@@H](O)[C@H]1O [ATP, reference compound]
Vmax ([4]; Akt1-S473E-T308P, V vs. [ATP], variable [Triligand], nonlinear regression): 98996 ± 8242 pmol/min/mg | Km ([4]; read-out: KM (this work), Akt1-S473E-T308P, nonlinear regression (GraphPad), V vs. [ATP], variable [Triligand]): 213 ± 25 µM | Km [7]: 155 µM

B1: biotinylated anchor peptide Ac-Az8-VFYRLGY-Biotin (peptide)
peptide: {Ac-Az8}-VFYRLGY-{Biotin′}
modifications: reading uncertain; also: printed as Ac-Az8-VFYRLGY-Biotin
Kd [8]: > 25 µM

Source: publication PMC3651860 (Journal of the American Chemical Society, 2011)
